Calls of active or inactive are those of the source. No cut-off for these calls is given here.
How the values were obtained:
Rattus norvegicus [1] = assay: Toxicity in Sprague-Dawley rat assessed as change in body weight at 600 mg/kg, ip measured after 24 hrs of clonus of one of the fore limbs seizure stage in protected rat; format: organism-based; set-up: dose 600 mg/kg, route intraperitoneal; details: in vivo
How it was run: (§1)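 Male Sprague–Dawley rats (150–180 g) received compound ip at 600 mg/kg, then a challenge dose of pilocarpine. Seizure severity graded on the Racine scale; rats were scored as protected or not, and body weight change was taken 24 h after the first stage III seizure.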

Rattus norvegicus [2] = assay: Toxicity in Sprague-Dawley rat assessed as change in body weight at 600 mg/kg, ip measured after 24 hrs of clonus of one of the fore limbs seizure stage in non-protected rat; format: organism-based; set-up: dose 600 mg/kg, route intraperitoneal; details: in vivo; how it was run: as §1
Rattus norvegicus [3] = assay: Anticonvulsant activity in Sprague-Dawley rat assessed as protection against pilocarpine-induced status epilepticus at 600 mg/kg, ip measured after clonus of one of the fore limbs seizure stage; format: functional, organism-based; set-up: dose 600 mg/kg; how it was run: as §1
Mus musculus [4] = assay: Anticonvulsant activity in CF1 albino mouse assessed as protection against subcutaneous pentylenetetrazole-induced seizures at 300 mg/kg, ip after 4 hrs; format: functional, organism-based; set-up: dose 300 mg/kg
How it was run: (§2)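 Male CF-1 mice; compounds suspended in 0.5% methylcellulose/water and injected ip at 30, 100 and 300 mg/kg. MES, scPTZ (pentylenetetrazole 85 mg/kg sc at the test time) and rotarod neurotoxicity were scored at 0.5 and 4 h. Value is the lowest dose active or toxic in half or more of the animals; signs such as ataxia or tremor were recorded.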

Rattus norvegicus [5] = assay: Anticonvulsant activity in Sprague-Dawley rat assessed as protection against subcutaneous pentylenetetrazole-induced seizures at 50 mg/kg po after 0.25 hrs; format: functional, organism-based; set-up: dose 50 mg/kg
How it was run: (§3)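 Oral fixed dose of 50 mg/kg in male Sprague–Dawley rats (0.5% methylcellulose/water suspension), four rats per group. Pentylenetetrazole 70 mg/kg given sc at each test time (0.25, 0.5, 1, 2, 4 h); protection from clonic seizures counted per four rats, with motor impairment studied in parallel.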

Mus musculus [6] = assay: Neurotoxicity in CF1 albino mouse assessed as myoclonic jerks at 100 mg/kg, ip after 4 hrs by rotarod test; format: toxicity, organism-based; set-up: dose 100 mg/kg, route intraperitoneal; details: in vivo; how it was run: as §2
Rattus norvegicus [7] = assay: Anticonvulsant activity in Sprague-Dawley rat assessed as protection against maximal electroshock-induced seizures at 30 mg/kg po after 1 hr; format: functional
How it was run: (§4)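 Male Sprague–Dawley rats, four per group, given 30 mg/kg orally as a 0.5% methylcellulose/water suspension. MES protection scored at 0.25, 0.5, 1, 2 and 4 h after dosing, motor impairment checked in parallel; data are the number of the four rats protected.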

Rattus norvegicus [8] = assay: Anticonvulsant activity in Sprague-Dawley rat assessed as protection against subcutaneous pentylenetetrazole-induced seizures at 50 mg/kg po after 2 hrs; format: functional; how it was run: as §3
Rattus norvegicus [9] = assay: Anticonvulsant activity in Sprague-Dawley rat assessed as protection against maximal electroshock-induced seizures at 30 mg/kg po after 4 hrs; format: functional; how it was run: as §4
Rattus norvegicus [10] = assay: Anticonvulsant activity in Sprague-Dawley rat assessed as protection against maximal electroshock-induced seizures at 30 mg/kg po after 0.5 hrs; format: functional; how it was run: as §4
Mus musculus [11] = assay: Neurotoxicity in ip dosed CF1 albino mouse assessed as dose required to cause toxicity after 4 hrs by rotarod test; format: organism-based; details: in vivo; how it was run: as §2
Rattus norvegicus [12] = assay: Anticonvulsant activity in Sprague-Dawley rat assessed as protection against subcutaneous pentylenetetrazole-induced seizures at 50 mg/kg po after 0.5 hrs; format: functional; how it was run: as §3
Rattus norvegicus [13] = assay: Anticonvulsant activity in Sprague-Dawley rat assessed as protection against maximal electroshock-induced seizures at 30 mg/kg po after 2 hrs; format: functional; how it was run: as §4
Mus musculus [14] = assay: Anticonvulsant activity in ip dosed CF1 albino mouse assessed as dose required to protect against maximal electroshock-induced seizures after 0.5 hrs; format: functional; how it was run: as §2
Rattus norvegicus [15] = assay: Anticonvulsant activity in Sprague-Dawley rat assessed as protection against subcutaneous pentylenetetrazole-induced seizures at 50 mg/kg po after 4 hrs; format: functional; how it was run: as §3
Rattus norvegicus [16] = assay: Anticonvulsant activity in Sprague-Dawley rat assessed as protection against pilocarpine-induced status epilepticus at 600 mg/kg, ip; format: functional, organism-based; set-up: dose 600 mg/kg; how it was run: as §1
Mus musculus [17] = assay: Neurotoxicity in ip dosed CF1 albino mouse assessed as dose required to cause toxicity after 0.5 hrs by rotarod test; format: organism-based; details: in vivo; how it was run: as §2
Mus musculus [18] = assay: Anticonvulsant activity in CF1 albino mouse assessed as protection against maximal electroshock-induced seizures at 300 mg/kg, ip after 4 hrs; format: functional, organism-based; set-up: dose 300 mg/kg; how it was run: as §2
Rattus norvegicus [19] = assay: Anticonvulsant activity in Sprague-Dawley rat assessed as protection against maximal electroshock-induced seizures at 30 mg/kg po after 0.25 hrs; format: functional; how it was run: as §4
Rattus norvegicus [20] = assay: Anticonvulsant activity in Sprague-Dawley rat assessed as protection against subcutaneous pentylenetetrazole-induced seizures at 50 mg/kg po after 1 hr; format: functional; how it was run: as §3
Mus musculus [21] = assay: Anticonvulsant activity in CF1 albino mouse assessed as protection against subcutaneous pentylenetetrazole-induced seizures at 300 mg/kg, ip after 0.5 hrs; format: functional, organism-based; set-up: dose 300 mg/kg; how it was run: as §2
Mus musculus [22] = assay: Neurotoxicity in CF1 albino mouse at 300 mg/kg, ip after 4 hrs by rotarod test; format: toxicity, organism-based; set-up: dose 300 mg/kg, route intraperitoneal; details: in vivo; how it was run: as §2
Mus musculus [23] = assay: Neurotoxicity in CF1 albino mouse assessed as mortality at 300 mg/kg, ip after 4 hrs by rotarod test; format: toxicity, organism-based; set-up: dose 300 mg/kg, route intraperitoneal; details: in vivo
How it was run: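 Male CF-1 albino mice, groups of eight, were given the compound ip as a suspension in 0.5% methylcellulose/water at 30, 100 and 300 mg/kg. Rotarod testing at 0.5 and 4 h scored inability to keep balance on the rod. The value is the lowest dose causing toxicity in half or more animals, with response comments such as death.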

Mus musculus [24] = assay: Anticonvulsant activity in ip dosed CF1 albino mouse assessed as dose required to protect against maximal electroshock-induced seizures after 4 hrs; format: functional; how it was run: as §2
Mus musculus [25] = assay: Anticonvulsant activity in CF1 albino mouse assessed as protection against electrically-induced seizure at 100 mg/kg, ip after 4 hrs by 6Hz psychomotor seizure test; format: functional
How it was run: (§5)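 Male CF-1 mice, compound suspended in 0.5% methylcellulose/water, given ip at 100 mg/kg; four mice per time point (0.25, 0.5, 1, 2, 4 h). Corneal stimulation with 0.2 ms monopolar rectangular pulses at 6 Hz for 3 s from a constant-current device, mice manually restrained. A mouse counted as protected if normal exploratory behaviour resumed within 10 s; motor impairment was noted alongside.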

Mus musculus [26] = assay: Toxicity in CF1 albino mouse assessed as minimal motor impairment at 100 mg/kg, ip after 2 hrs; format: organism-based; set-up: dose 100 mg/kg, route intraperitoneal; details: in vivo; how it was run: as §5
Mus musculus [27] = assay: Neurotoxicity in CF1 albino mouse at 300 mg/kg, ip after 0.5 hrs by rotarod test; format: toxicity, organism-based; set-up: dose 300 mg/kg, route intraperitoneal; details: in vivo; how it was run: as §2
Mus musculus [28] = assay: Anticonvulsant activity in CF1 albino mouse assessed as protection against electrically-induced seizure at 100 mg/kg, ip after 0.5 hrs by 6Hz psychomotor seizure test; format: functional, organism-based; set-up: dose 100 mg/kg; how it was run: as §5
Rattus norvegicus [29] = assay: Anticonvulsant activity in po dosed Sprague-Dawley rat assessed as protection against maximal electroshock-induced seizures; format: functional
How it was run: (§6)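 Male Sprague–Dawley rats dosed orally (0.5% methylcellulose/water suspension), groups of eight, tested at the previously estimated time of peak effect. Doses varied until at least three points lay in the 10–90% range of protection (MES, scPTZ) or minimal rotarod neurotoxicity. ED50/TD50 with 95% confidence intervals came from regression; PI = TD50/ED50.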

Mus musculus [30] = assay: Anticonvulsant activity in CF1 albino mouse assessed as protection against electrically-induced seizure at 100 mg/kg, ip after 0.25 hrs by 6Hz psychomotor seizure test; format: functional, organism-based; set-up: dose 100 mg/kg; how it was run: as §5
Mus musculus [31] = assay: Anticonvulsant activity in CF1 albino mouse assessed as protection against electrically-induced seizure at 100 mg/kg, ip after 1 hr by 6Hz psychomotor seizure test; format: functional; details: route intraperitoneal; how it was run: as §5
Mus musculus [32] = assay: Anticonvulsant activity in CF1 albino mouse assessed as protection against maximal electroshock-induced seizures at 300 mg/kg, ip after 0.5 hrs; format: functional, organism-based; set-up: dose 300 mg/kg; how it was run: as §2
[33] = Neurotoxicity in po dosed Sprague-Dawley rat by rotarod test; format: toxicity, organism-based; details: in vivo; how it was run: as §6
Rattus norvegicus [34] = assay: Anticonvulsant activity in po dosed Sprague-Dawley rat assessed as time required to peak protection against seizures; format: functional
[35] = Displacement of [3H]batrachotoxin from neurotoxin site 2 of voltage-gated sodium channel in rat forebrain tissue; details: read-out: IC50
Rattus norvegicus [36] = species: Rattus norvegicus; assay: Protection index, ratio of TD50 for Sprague-Dawley rat by rotarod test to ED50 for Sprague-Dawley rat by maximal electroshock test; format: functional; how it was run: as §6

Compound	Activity (Rattus norvegicus [1])	Activity (Rattus norvegicus [2]) [g]	Activity (Rattus norvegicus [3])	Activity (Mus musculus [4])	Activity (Rattus norvegicus [7])	Activity (Rattus norvegicus [9]) [%]	Activity (Rattus norvegicus [10])	Activity (Mus musculus [11]) [mg/kg]	Activity (Rattus norvegicus [13]) [%]	Activity (Mus musculus [14]) [mg/kg]	Activity (Rattus norvegicus [16])	Activity (Rattus norvegicus [19])	Activity (Mus musculus [21])	Activity (Mus musculus [24]) [mg/kg]	also measured
O=C1CC2(CCc3ccccc3C2)C(=O)N1CN1CCN(c2ccc(F)cc2)CC1 (stereo unspecified)	Non-toxic	20	inactive	inactive	inactive	25	inactive	300	25	100	inactive	inactive	–	–	Activity (Rattus norvegicus [5]): inactive; Activity (Mus musculus [6]): Toxic; Activity (Rattus norvegicus [8]): 25%; Activity (Rattus norvegicus [12]): inactive; Activity (Rattus norvegicus [15]): 25%; Activity (Mus musculus [17]): 300 mg/kg; Activity (Mus musculus [18]): inactive; Activity (Rattus norvegicus [20]): inactive
O=C1NC2(CCc3ccccc3C2)C(=O)N1CN1CCN(Cc2ccccc2)CC1 (stereo unspecified)	–	–	–	inactive	75%	50	50%	–	50	100	–	25%	inactive	100	Activity (Mus musculus [22]): Non-toxic; Activity (Mus musculus [23]): Non-toxic
O=C1CC2(CCc3ccccc3C2)C(=O)N1CN1CCN(c2cccc(C(F)(F)F)c2)CC1 (stereo unspecified)	Non-toxic	15	inactive	inactive	75%	100	inactive	300	75	–	inactive	inactive	inactive	100	Activity (Mus musculus [25]): inactive; Activity (Mus musculus [26]): Toxic; Activity (Mus musculus [27]): Non-toxic; Activity (Mus musculus [28]): inactive; ED50 (Rattus norvegicus [29]): 9 mg/kg; Activity (Mus musculus [30]): inactive; Activity (Mus musculus [31]): 25%; Activity (Mus musculus [32]): inactive; TD50 [33]: > 250 mg/kg; Time (Rattus norvegicus [34]): 2 h; IC50 [35]: 9.28 µM; PI (Rattus norvegicus [36]): >27.78
